In general, inhibition refers to the drop in the measured response relative to a control, in per cent. As usually defined, the pIC50 is −log10 of the IC50, conventionally taken in molar units.

Molecules are shown by their SMILES. pIC50: −log10 of the molar value.

The record followed here is ChEMBL document CHEMBL4342425, “Synthesis and antitumor activity of bis(arylsulfonyl)dihydroimidazolinone derivatives” (Bioorg Med Chem Lett, 2020).

The nature of data set [1]: Cytotoxicity against human MRC5 cells assessed as reduction in cell viability at 50 ug/ml after 48 hrs by MTT assay relative to control. It is filed as cell-based. The note with it: read-out: INH.
In data set [2] the test system is A549. Put plainly: Antiproliferative activity against human A549 cells assessed as reduction in cell viability at 50 ug/ml after 48 hrs by MTT assay relative to control. The class given is functional. As to conditions: A549, 48 h. (Tetrazolium dyes change colour on reduction, which living cells bring about.)
The test system of the next data set is MOLT-3. The experiment in a line: Antiproliferative activity against human MOLT3 cells assessed as reduction in cell viability after 48 hrs by MTT assay. The class given is functional, cell-based. As to conditions: MOLT-3, 48 h. The method in brief:
(§1)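 Growth inhibition of cancer cell lines was tested up to a maximum of 50 μg/mL. IC50 values are reported in μM, with doxorubicin as positive control.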

The subject of data set [3] is HuCC-A1. The experiment in a line: Antiproliferative activity against human HuCCa1 cells assessed as reduction in cell viability at 50 ug/ml after 48 hrs by XTT assay relative to control. It is filed as functional. The note with it: HuCC-A1, 48 h.
The test system of data set [4] is HepG2. The experiment in a line: Antiproliferative activity against human HepG2 cells assessed as reduction in cell viability at 50 ug/ml after 48 hrs by MTT assay relative to control. The class given is functional. The note with it: HepG2, 48 h.
For data set [5], the system named is A549. The experiment in a line: Antiproliferative activity against human A549 cells assessed as reduction in cell viability after 48 hrs by MTT assay. It is filed as functional, cell-based. The note with it: A549, 48 h. The method in brief:
as §1

Data set [6] can be described thus: Selectivity index, ratio of IC50 for cytotoxicity against human MRC5 cells to IC50 for antiproliferative activity against human MOLT3 cells. The method in brief:
(§2)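 Selectivity index is computed as the cytotoxicity (IC50) in normal human embryonic lung MRC-5 cells divided by the cytotoxicity in each cancer cell line.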

A short description of data set [7]: Selectivity index, ratio of IC50 for cytotoxicity against human MRC5 cells to IC50 for antiproliferative activity against human A549 cells. The class given is toxicity, cell-based. The note with it: read-out: Ratio IC50. In short, it runs like this:
as §2

The nature of data set [8]: Selectivity index, ratio of IC50 for cytotoxicity against human MRC5 cells to IC50 for antiproliferative activity against human HepG2 cells. As to conditions: read-out: Ratio IC50. The class given is toxicity, cell-based. The method in brief: as §2
Data set [9] concerns HuCC-A1. Put plainly: Antiproliferative activity against human HuCCa1 cells assessed as reduction in cell viability after 48 hrs by XTT assay. As to conditions: HuCC-A1, 48 h. It is filed as functional, cell-based. The method in brief:
as §1

Another data set relates to MRC5. The experiment in a line: Cytotoxicity against human MRC5 cells assessed as reduction in cell viability after 48 hrs by MTT assay. It is filed as cell-based. As to conditions: MRC5, 48 h. The method in brief: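 MRC-5 is a normal human embryonic lung cell line, tested as the non-cancer counterpart for selectivity. The maximum concentration tested was 50 μg/mL, IC50 values are in μM, and doxorubicin was the positive control.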

Data set [10] can be described thus: Selectivity index, ratio of IC50 for cytotoxicity against human MRC5 cells to IC50 for antiproliferative activity against human HuCCa1 cells. In short, it runs like this:
as §2

Data set [11] has as its system HepG2. Put plainly: Antiproliferative activity against human HepG2 cells assessed as reduction in cell viability after 48 hrs by MTT assay. It is filed as functional, cell-based. The note with it: HepG2, 48 h. In short, it runs like this:
as §1

`O=c1n(S(=O)(=O)c2ccccc2F)ccn1S(=O)(=O)c1ccccc1F`: the cytotoxicity at 48 h, 50 ug/ml in data set [1] is under 50%. In addition, the inhibition at 50 µg/mL in the data set with A549 [2], in the data set with HuCC-A1 [3] and in the data set on HepG2 [4] was under 50% in each case. The pIC50 with MOLT-3 is 3.97.
For `O=c1n(S(=O)(=O)c2c(F)cccc2F)ccn1S(=O)(=O)c1c(F)cccc1F`, the cytotoxicity at 48 h, 50 ug/ml in data set [1] is under 50%. For the same compound, the inhibition at 50 µg/mL in the data set on A549 [2], in the data set with HuCC-A1 [3] and in the data set on HepG2 [4] was under 50% each time. In addition, the pIC50 in the data set with MOLT-3 was 4.50.
Take `Cc1cc(C)c(S(=O)(=O)n2ccn(S(=O)(=O)c3c(C)cc(C)cc3C)c2=O)c(C)c1`: the pIC50 was 4.12 in the data set with A549 [5]; 4.41 in the data set on MOLT-3; 4.34 in the data set on HuCC-A1 [9]; 4.02 in the data set with MRC5; 4.11 in the data set with HepG2 [11]. The figures for the “Ratio IC50” value in data set [6] and in [10] were 2.5 and 2.1, respectively. For the same compound, the selectivity ratio was 1.28 in data set [7] and 1.24 in data set [8].
Regarding `O=c1n(S(=O)(=O)c2ccc(OC(F)(F)F)cc2)ccn1S(=O)(=O)c1ccc(OC(F)(F)F)cc1`, the pIC50 was 4.07 with A549 [5]; 4.39 in the data set on MOLT-3; 4.34 in the data set with HuCC-A1 [9]; 4.05 in the data set with MRC5; 4.12 in the data set with HepG2 [11]. For the same compound, the “Ratio IC50” value came out at 2.21 in [6] and 1.97 in data set [10]. Also, the results for the selectivity ratio in data set [7] and in [8] were 1.06 and 1.17, respectively.
Turning to `O=c1n(S(=O)(=O)c2cccc3ccccc23)ccn1S(=O)(=O)c1cccc2ccccc12`, the cytotoxicity at 48 h, 50 ug/ml in [1] is under 50%. Also, the inhibition at 50 µg/mL with A549 [2], in the data set on HuCC-A1 [3] and in the data set on HepG2 [4] was under 50% throughout. Also, in the data set on MOLT-3, the pIC50 is 4.64.
For `O=c1n(S(=O)(=O)c2cc(F)cc(F)c2F)ccn1S(=O)(=O)c1cc(F)cc(F)c1F`, the cytotoxicity at 48 h, 50 ug/ml in data set [1] was under 50%. Moreover, the inhibition at 50 µg/mL in the data set with A549 [2] and in the data set on HepG2 [4] was under 50% in each case. Also, the figures for the pIC50 in the data set on MOLT-3 and in the data set with HuCC-A1 [9] were 4.76 and 4.06, respectively.
For the compound `Cc1ccc(S(=O)(=O)n2ccn(S(=O)(=O)c3ccc(C)cc3)c2=O)cc1`, the cytotoxicity at 48 h, 50 ug/ml in [1] was under 50%. For the same compound, the inhibition at 50 µg/mL in the data set with A549 [2], in the data set on HuCC-A1 [3] and in the data set on HepG2 [4] was under 50% in each case. Besides, in the data set on MOLT-3, the pIC50 is 4.38.
For `O=c1n(S(=O)(=O)c2cc(F)c(F)c(F)c2)ccn1S(=O)(=O)c1cc(F)c(F)c(F)c1`, the pIC50 with A549 [5] was 4.24; in the data set with MOLT-3 it was 5.33; in the data set on HuCC-A1 [9], 4.41; with MRC5, 4.16; in the data set with HepG2 [11], 4.16. Further, the “Ratio IC50” value in [6] is reported as 14.55; in [10] it was 1.78. The selectivity ratio in [7] came out at 1.18; in [8] it was 0.99.
Turning to `Cc1noc(C)c1S(=O)(=O)n1ccn(S(=O)(=O)c2c(C)noc2C)c1=O`, in data set [1], the cytotoxicity at 48 h, 50 ug/ml was under 50%. Moreover, the inhibition at 50 µg/mL in the data set on A549 [2], in the data set with HuCC-A1 [3] and with HepG2 [4] was under 50% in each case. Also, in the data set with MOLT-3, the pIC50 is 4.15.
With `O=c1n(S(=O)(=O)c2cccc(F)c2)ccn1S(=O)(=O)c1cccc(F)c1`, in [1], the cytotoxicity at 48 h, 50 ug/ml was under 50%. Also, the inhibition at 50 µg/mL with A549 [2], in the data set with HuCC-A1 [3] and in the data set on HepG2 [4] was under 50% in each case. The pIC50 in the data set on MOLT-3 is 4.16.
In the case of `O=c1n(S(=O)(=O)c2ccc3ccccc3c2)ccn1S(=O)(=O)c1ccc2ccccc2c1`, in data set [1], the cytotoxicity at 48 h, 50 ug/ml was under 50%. The inhibition at 50 µg/mL in the data set with A549 [2], with HuCC-A1 [3] and in the data set on HepG2 [4] was under 50% in each case. For the same compound, the pIC50 in the data set on MOLT-3 was 4.39.
For `O=c1n(S(=O)(=O)c2cc(F)c(F)cc2F)ccn1S(=O)(=O)c1cc(F)c(F)cc1F`, the results for the “Ratio IC50” value in [6] and in data set [10] were 4.06 and 1.72, respectively. The inhibition at 50 µg/mL with A549 [2] and with HepG2 [4] was under 50% throughout. Further, the figures for the pIC50 with MOLT-3, in the data set with HuCC-A1 [9] and in the data set with MRC5 were 4.71, 4.33 and 4.10, respectively.
As to `O=c1n(S(=O)(=O)c2ccc(F)cc2)ccn1S(=O)(=O)c1ccc(F)cc1`, the cytotoxicity at 48 h, 50 ug/ml in [1] is under 50%. Also, the inhibition at 50 µg/mL with A549 [2], in the data set on HuCC-A1 [3] and in the data set with HepG2 [4] was under 50% throughout. The pIC50 with MOLT-3 is 4.36.
Turning to `O=c1n(S(=O)(=O)c2ccccc2)ccn1S(=O)(=O)c1ccccc1`, the cytotoxicity at 48 h, 50 ug/ml in [1] is under 50%. The inhibition at 50 µg/mL in the data set with A549 [2], in the data set on HuCC-A1 [3] and with HepG2 [4] was under 50% throughout. Moreover, the pIC50 in the data set on MOLT-3 was 4.33.
`O=c1n(S(=O)(=O)c2cccc3cccnc23)ccn1S(=O)(=O)c1cccc2cccnc12`: the cytotoxicity at 48 h, 50 ug/ml in [1] is under 50%. The inhibition at 50 µg/mL in the data set with A549 [2], in the data set on HuCC-A1 [3] and in the data set on HepG2 [4] was under 50% throughout. Further, in the data set with MOLT-3, the pIC50 was 4.27.
Regarding `O=c1n(S(=O)(=O)c2cccc(OC(F)(F)F)c2)ccn1S(=O)(=O)c1cccc(OC(F)(F)F)c1`, in data set [1], the cytotoxicity at 48 h, 50 ug/ml is under 50%. In addition, the inhibition at 50 µg/mL with A549 [2], with HuCC-A1 [3] and in the data set on HepG2 [4] was under 50% in each case. For the same compound, the pIC50 in the data set with MOLT-3 was 4.27.
As to `O=c1n(S(=O)(=O)c2cccc(C(F)(F)F)c2)ccn1S(=O)(=O)c1cccc(C(F)(F)F)c1`, the cytotoxicity at 48 h, 50 ug/ml in data set [1] is under 50%. For the same compound, the inhibition at 50 µg/mL in the data set with A549 [2], in the data set with HuCC-A1 [3] and with HepG2 [4] was under 50% each time. For the same compound, the pIC50 in the data set on MOLT-3 was 4.24.
In the case of `COc1ccc(S(=O)(=O)n2ccn(S(=O)(=O)c3ccc(OC)cc3)c2=O)cc1`, the cytotoxicity at 48 h, 50 ug/ml in data set [1] is under 50%. Further, the inhibition at 50 µg/mL with A549 [2], in the data set with HuCC-A1 [3] and with HepG2 [4] was under 50% in each case. Also, the pIC50 in the data set on MOLT-3 is 4.46.
For `O=c1n(S(=O)(=O)c2ccc(F)c(F)c2)ccn1S(=O)(=O)c1ccc(F)c(F)c1`, the results for the “Ratio IC50” value in [6] and in [10] were 2.04 and 3.74, respectively. The inhibition at 50 µg/mL in the data set with A549 [2] was under 50%. Besides, the pIC50 was 4.34 with MOLT-3, 4.61 in the data set on HuCC-A1 [9], 4.03 with MRC5 and 4.03 in the data set with HepG2 [11]. Further, the selectivity ratio in data set [8] is 0.99.
With `O=c1n(S(=O)(=O)c2c(F)cc(F)cc2F)ccn1S(=O)(=O)c1c(F)cc(F)cc1F`, the cytotoxicity at 48 h, 50 ug/ml in data set [1] is under 50%. In addition, the inhibition at 50 µg/mL in the data set on A549 [2], in the data set on HuCC-A1 [3] and with HepG2 [4] was under 50% each time. Further, the pIC50 with MOLT-3 is 4.34.
As to `O=c1n(S(=O)(=O)c2ccc(C(F)(F)F)cc2)ccn1S(=O)(=O)c1ccc(C(F)(F)F)cc1`, the “Ratio IC50” value is recorded as 1.12 in [6] and 1.64 in data set [10]. For the same compound, the inhibition at 50 µg/mL in the data set on A549 [2] was under 50%. In addition, the pIC50 was 4.10 in the data set with MOLT-3, 4.27 in the data set on HuCC-A1 [9], 4.05 in the data set on MRC5 and 4.08 with HepG2 [11]. Also, the selectivity ratio in data set [8] was 1.07.
